The text below walks through data of ChEMBL document CHEMBL3621143, “Discovery of BMS-641988, a Novel Androgen Receptor Antagonist for the Treatment of Prostate Cancer” (ACS Med Chem Lett, 2015).

Data set [1] is described as follows: Oral bioavailability in rat at 10 mg/kg. In kind it is ADME, organism-based. Particulars: in vivo. Put shortly: (§1)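 Single IV and oral doses in mouse and rat (IV 5, PO 10 mg/kg) and dog (IV 1, PO 2 mg/kg). Half-life, clearance, AUC0-∞ (µM*h) and %F derived from the plasma profiles.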
Data set [2] in a line: Drug metabolism in monkey hepatocytes assessed per 10^6 cells. Type of data set: ADME, cell-based, Macaca mulatta, Hepatocyte. Particulars: rhesus monkey. Put shortly:
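Metabolic rate in mouse, rat, dog, monkey and human hepatocyte incubations, expressed as pmol/min/10^6 cells.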

Data set [3] in a line: Fraction unbound in rat plasma by equilibrium dialysis method. Type of data set: ADME, cell-free. An outline of the steps:
(§2)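 Plasma protein binding measured by equilibrium dialysis in mouse, rat, dog and human plasma, reported as % free.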

Data set [4] is described as follows: AUC (0 to infinity) in rat at 10 mg/kg, po. In kind it is ADME, organism-based. The conditions noted are these: in vivo. The arrangement: dose 10 mg/kg, route oral, time infinity. An outline of the steps:
as §1

The nature of data set [5]: AUC (0 to infinity) in mouse at 10 mg/kg, po. In kind it is ADME, organism-based. On the set-up: dose 10 mg/kg, route oral, time infinity. Particulars: in vivo. Put shortly: as §1
Data set [6] is described as follows: AUC (0 to infinity) in dog at 1 mg/kg, iv. In kind it is ADME, organism-based, Canis lupus familiaris. The arrangement: dose 1 mg/kg, route intravenous, time infinity. Particulars: in vivo. An outline of the steps:
as §1

A short description of data set [7]: Fraction unbound in mouse plasma by equilibrium dialysis method. In kind it is ADME, cell-free. An outline of the steps: as §2
For another data set, the system named is CWR22. In words: Antitumor activity against bicalutamide-resistant human CWR22 cells in Balb/c athymic (nu/nu) mouse CWR22-BMSLD1 prostate cancer xenograft model assessed as tumor growth inhibition at 90 mg/kg, po qd administered for 45 days measured from day 10 to 45 during compound dosing. Type of data set: functional, organism-based. Put shortly:
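CWR22-BMSLD1 human prostate cancer xenograft. Oral once-daily dosing at 90 mg/kg for 45 days, or at 150 mg/kg for 35 days, with a vehicle group. Median tumor volume (mm3) tracked against days post implant.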
(In general: In xenograft studies the graft and the host belong to different species.)

Data set [8] can be described thus: Oral bioavailability in mouse at 10 mg/kg. In kind it is ADME, organism-based. The conditions noted are these: in vivo. An outline of the steps: as §1
A further data set deals with Rattus norvegicus. In words: In vivo antagonist activity at androgen receptor in immature Sprague-Dawley rat prostate weight model assessed as testosterone propionate-induced weight of seminal vesicles over full body weight at 10 mg/kg, po qd administered for 4 days. Type of data set: functional. The arrangement: scale not given: the % may be the effect or the level left. Put shortly: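 Immature rat prostate weight PK/PD model. Oral dosing once daily at 1 or 10 mg/kg for 4 days. Seminal vesicle weight expressed as % of full body weight, n=3, scaled so testosterone-treated control = 100% and sham = 10%.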

Data set [9] in a line: AUC (0 to infinity) in dog at 2 mg/kg, po. On the set-up: dose 2 mg/kg, time infinity, route oral. In kind it is ADME, organism-based, Canis lupus familiaris. The conditions noted are these: in vivo. Put shortly: as §1
A further data set deals with T1, Cytochrome P450 1A2 (Homo sapiens, UniProt P05177).
T1 sequence (P05177 whole entry): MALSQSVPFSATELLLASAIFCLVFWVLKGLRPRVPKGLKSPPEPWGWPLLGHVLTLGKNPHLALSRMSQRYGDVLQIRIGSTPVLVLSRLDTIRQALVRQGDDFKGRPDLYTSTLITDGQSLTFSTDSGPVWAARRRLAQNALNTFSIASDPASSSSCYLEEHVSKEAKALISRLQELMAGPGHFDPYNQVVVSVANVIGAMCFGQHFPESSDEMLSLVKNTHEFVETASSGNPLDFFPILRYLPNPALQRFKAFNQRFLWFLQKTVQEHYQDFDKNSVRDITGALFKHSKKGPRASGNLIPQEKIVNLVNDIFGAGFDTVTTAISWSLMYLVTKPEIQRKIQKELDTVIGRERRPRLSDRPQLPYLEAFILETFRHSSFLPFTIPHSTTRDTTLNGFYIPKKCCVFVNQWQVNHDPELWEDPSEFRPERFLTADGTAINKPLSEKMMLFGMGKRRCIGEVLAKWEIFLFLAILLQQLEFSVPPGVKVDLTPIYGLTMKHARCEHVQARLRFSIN
As to the kind of experiment: Inhibition of human CYP1A2. In kind it is ADME.

Data set [10] is described as follows: AUC (0 to infinity) in rat at 5 mg/kg, iv. Particulars: in vivo. On the set-up: dose 5 mg/kg, route intravenous, time infinity. Type of data set: ADME, organism-based. Put shortly:
as §1

The source made the active and inactive calls. The calls are words filed in the database; no cut-off is given here. Bounds are passed on as bounds.

As usually defined, the bioavailability is dose-corrected exposure relative to a reference, in per cent. The fraction unbound is the share of the substance not bound to proteins or other matrix. By AUC(0-inf) is commonly meant the area under the concentration-time curve extrapolated to infinity. Broadly, the IC50 is the concentration that gives 50% inhibition. Regarding `CCS(=O)(=O)N[C@@H]1C[C@]2(C)O[C@]1(C)[C@@H]1C(=O)N(c3ccc(C#N)c(C(F)(F)F)c3)C(=O)[C@@H]12`, the figures for the bioavailability in data set [1] and in data set [8] were 63.9% and 94.7%, respectively. The same compound displayed a Drug metabolism in data set [2] of 1 pmol/min. The fraction unbound in [3] came out at 0.106; in [7] it was 0.148. The area under the curve AUC(0-inf) stood at 40.5 µM·h in [4]; 74.1 µM·h in data set [5]; 102 µM·h in data set [6]; 160 µM·h in [9]; 31.7 µM·h in data set [10]. The TGI entry in the data set on CWR22 is “Active”. The Activity with Rattus norvegicus came out at 26%. The compound also showed an IC50 at Cytochrome P450 1A2 of more than 40 µM.
